Source: publication PMC5338039 (Biochemistry, 2017)
Entries after “also recorded” stand apart in the source; their conditions may differ.

Assays:
[1] = molecular target: GPR55 H(170)F (Homo sapiens, UniProt Q9Y2T6, H170F); assay: SRE luciferase assay, H; format: cell-based
Summary of the method: (§1)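 HA-tagged human GPR55 (WT or sequence-confirmed site-directed mutant, pcDNA3) co-transfected by lipofection with pGL4.33 luc2P/SRE reporter into HEK293 cells; 60,000 cells/well, switched to 1% FBS/DMEM after 5 h, overnight. Agonist test compounds (10 mM DMSO stocks) added for 5 h in serum-free DMEM, 37°C. Cells lysed 10 min at room temperature, luciferin injected, luminescence read immediately (RLU). EC50 from sigmoidal nonlinear regression.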

[2] = molecular target: T1, GPR55 C(260)A (Homo sapiens, UniProt Q9Y2T6, C260A); assay: SRF luciferase assay, C; format: cell-based
[3] = molecular target: T2, GPR55 E3.29L (Homo sapiens, UniProt Q9Y2T6, E98L); assay: SRF luciferase assay, E3.29L mutant; format: cell-based
[4] = molecular target: T3, GPR55 Y3.32F (Homo sapiens, UniProt Q9Y2T6, Y101F); assay: SRF luciferase assay, Y3.32F mutant; format: cell-based
[5] = molecular target: T4, GPR55 F6.55L (Homo sapiens, UniProt Q9Y2T6, F246L); assay: SRF luciferase assay, F6.55L mutant; format: cell-based
[6] = tested on: GPR55; conditions: agonist screen of the NIH library; cited from earlier work
[7] = molecular target: T5, GPR55 C(10)A (Homo sapiens, UniProt Q9Y2T6, C10A); assay: SRE luciferase assay, C; format: cell-based
Summary of the method: as §1

[8] = molecular target: T6, GPR55 K2.60A (Homo sapiens, UniProt Q9Y2T6, K80A); assay: SRE luciferase assay, K2.60A mutant; format: cell-based
Summary of the method: as §1

[9] = molecular target: T7, GPR55 M3.36A (Homo sapiens, UniProt Q9Y2T6, M105A); assay: SRF luciferase assay, M3.36A mutant; format: cell-based
[10] = molecular target: T6, GPR55 K2.60A; assay: SRF luciferase assay, K2.60A mutant; format: cell-based
[11] = molecular target: T4, GPR55 F6.55L; assay: SRE luciferase assay, F6.55L mutant; format: cell-based
Summary of the method: as §1

[12] = molecular target: GPR55 Q7.36N (Homo sapiens, UniProt Q9Y2T6, Q271N); assay: SRE luciferase assay, Q7.36N mutant; format: cell-based
Summary of the method: as §1

[13] = molecular target: T2, GPR55 E3.29L; assay: SRE luciferase assay, E3.29L mutant; format: cell-based
Summary of the method: as §1

[14] = molecular target: T8, WT GPR55 (Homo sapiens, UniProt Q9Y2T6); assay: SRE luciferase assay, WT GPR55; format: cell-based
[15] = molecular target: T8, WT GPR55; assay: SRF luciferase assay, WT GPR55; format: cell-based
[16] = molecular target: T9, GPR55 F6.55A (Homo sapiens, UniProt Q9Y2T6, F246A); assay: SRE luciferase assay, F6.55A mutant; format: cell-based
Summary of the method: as §1

[17] = molecular target: T7, GPR55 M3.36A; assay: SRE luciferase assay, M3.36A mutant; format: cell-based
Summary of the method: as §1

[18] = molecular target: T3, GPR55 Y3.32F; assay: SRE luciferase assay, Y3.32F mutant; format: cell-based
Summary of the method: as §1

[19] = molecular target: T1, GPR55 C(260)A; assay: SRE luciferase assay, C; format: cell-based
Summary of the method: as §1

[20] = molecular target: T9, GPR55 F6.55A; assay: SRF luciferase assay, F6.55A mutant; format: cell-based
[21] = molecular target: GPR55 Q7.36A (Homo sapiens, UniProt Q9Y2T6, Q271A); assay: SRE luciferase assay, Q7.36A mutant; format: cell-based
Summary of the method: as §1

[22] = molecular target: T10, GPR55 Y3.32L (Homo sapiens, UniProt Q9Y2T6, Y101L); assay: SRF luciferase assay, Y3.32L mutant; format: cell-based
[23] = molecular target: T11, GPR55 F6.48A (Homo sapiens, UniProt Q9Y2T6, F239A); assay: SRE luciferase assay, F6.48A mutant; format: cell-based
Summary of the method: as §1

[24] = molecular target: T10, GPR55 Y3.32L; assay: SRE luciferase assay, Y3.32L mutant; format: cell-based
Summary of the method: as §1

[25] = molecular target: T12, GPR55 E3.29A (Homo sapiens, UniProt Q9Y2T6, E98A); assay: SRF luciferase assay, E3.29A mutant; format: cell-based
[26] = molecular target: T11, GPR55 F6.48A; assay: SRF luciferase assay, F6.48A mutant; format: cell-based
[27] = molecular target: T12, GPR55 E3.29A; assay: SRE luciferase assay, E3.29A mutant; format: cell-based
Summary of the method: as §1

[28] = molecular target: T5, GPR55 C(10)A; assay: SRF luciferase assay, C; format: cell-based
[29] = molecular target: GPR55 Q6.58M (Homo sapiens, UniProt Q9Y2T6, Q249M); assay: SRE luciferase assay, Q6.58M mutant; format: cell-based
Summary of the method: as §1

T7 sequence (Q9Y2T6 whole entry M105A): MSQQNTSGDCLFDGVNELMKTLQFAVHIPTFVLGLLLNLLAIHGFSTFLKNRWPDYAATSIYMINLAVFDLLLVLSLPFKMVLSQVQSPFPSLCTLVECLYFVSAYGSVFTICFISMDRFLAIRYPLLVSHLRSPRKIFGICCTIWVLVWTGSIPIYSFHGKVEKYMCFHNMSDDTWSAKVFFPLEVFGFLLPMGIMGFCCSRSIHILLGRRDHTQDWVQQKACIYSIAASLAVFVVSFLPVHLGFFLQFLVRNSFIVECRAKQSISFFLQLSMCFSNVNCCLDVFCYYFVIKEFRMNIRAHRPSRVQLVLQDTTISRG
T9 sequence (Q9Y2T6 whole entry F246A): as the sequence (Q9Y2T6 whole entry M105A) above, with A105M, F246A counted along it
T11 sequence (Q9Y2T6 whole entry F239A): as the sequence (Q9Y2T6 whole entry M105A) above, with A105M, F239A counted along it
T10 sequence (Q9Y2T6 whole entry Y101L): as the sequence (Q9Y2T6 whole entry M105A) above, with Y101L, A105M counted along it
Sequence of GPR55 Q7.36A (Q9Y2T6 whole entry Q271A): as the sequence (Q9Y2T6 whole entry M105A) above, with A105M, Q271A counted along it
Sequence of GPR55 Q7.36N (Q9Y2T6 whole entry Q271N): as the sequence (Q9Y2T6 whole entry M105A) above, with A105M, Q271N counted along it
Sequence of GPR55 Q6.58M (Q9Y2T6 whole entry Q249M): as the sequence (Q9Y2T6 whole entry M105A) above, with A105M, Q249M counted along it
T6 sequence (Q9Y2T6 whole entry K80A): as the sequence (Q9Y2T6 whole entry M105A) above, with K80A, A105M counted along it
T1 sequence (Q9Y2T6 whole entry C260A): as the sequence (Q9Y2T6 whole entry M105A) above, with A105M, C260A counted along it
T2 sequence (Q9Y2T6 whole entry E98L): as the sequence (Q9Y2T6 whole entry M105A) above, with E98L, A105M counted along it
Sequence of GPR55 H(170)F (Q9Y2T6 whole entry H170F): as the sequence (Q9Y2T6 whole entry M105A) above, with A105M, H170F counted along it
T4 sequence (Q9Y2T6 whole entry F246L): as the sequence (Q9Y2T6 whole entry M105A) above, with A105M, F246L counted along it
T12 sequence (Q9Y2T6 whole entry E98A): as the sequence (Q9Y2T6 whole entry M105A) above, with E98A, A105M counted along it
T5 sequence (Q9Y2T6 whole entry C10A): as the sequence (Q9Y2T6 whole entry M105A) above, with C10A, A105M counted along it
T3 sequence (Q9Y2T6 whole entry Y101F): as the sequence (Q9Y2T6 whole entry M105A) above, with Y101F, A105M counted along it
T8 sequence (Q9Y2T6 whole entry): as the sequence (Q9Y2T6 whole entry M105A) above, with A105M counted along it

EC50 [1]: 341 nM | SRE response compared with WT (in words) ([1]; H(170)F): slight difference from that of WT | Fold/WT, SRE EC50 ([1]; H(170)F vs WT): 6 fold | EC50 [2]: 363 nM | SRF response compared with WT (in words) ([2]; C(260)A): less response than WT | Fold/WT, SRF EC50 ([2]; C(260)A vs WT): 11 fold | EC50 [3]: > 30000 nM | SRF response compared with WT (in words) ([3]; E3.29L): reduced responses | EC50 [4]: 851 nM | SRF response compared with WT (in words) ([4]; Y3.32F): right shifted curves | Fold/WT, SRF EC50 ([4]; Y3.32F vs WT): 26 fold | EC50 [5]: 10500 nM | SRF response compared with WT (in words) ([5]; F6.55L): higher EC50 values than WT | Fold/WT, SRF EC50 ([5]; F6.55L vs WT): 318 fold | EC50 [7]: 635 nM | Fold/WT, SRE EC50 ([7]; C(10)A vs WT): 11 fold | EC50, SRE response ([8]; transfected HEK293, n ≥ 3): NO response | EC50 [9]: 2040 nM | SRF response compared with WT (in words) ([9]; M3.36A): reduced responses | Fold/WT, SRF EC50 ([9]; M3.36A vs WT): 62 fold | EC50, SRF response ([10]; transfected HEK293, n ≥ 3): NO response | EC50 [11]: 5130 nM | SRE response compared with WT (in words) ([11]; F6.55L): right shifted curves | Fold/WT, SRE EC50 ([11]; F6.55L vs WT): 92 fold | EC50 [12]: 154 nM | SRE response compared with WT (in words) ([12]; Q7.36N): retains WT signalling | Fold/WT, SRE EC50 ([12]; Q7.36N vs WT): 3 fold | EC50 [13]: > 30000 nM | EC50 [14]: 56 nM | EC50 [15]: 33 nM | EC50 [16]: 840 nM | SRE response compared with WT (in words) ([16]; F6.55A): right shifted curves | Fold/WT, SRE EC50 ([16]; F6.55A vs WT): 15 fold | EC50 [17]: 900 nM | Fold/WT, SRE EC50 ([17]; M3.36A vs WT): 16 fold | EC50 [18]: 1660 nM | SRE response compared with WT (in words) ([18]; Y3.32F): right shifted SRE response curves | Fold/WT, SRE EC50 ([18]; Y3.32F vs WT): 30 fold | EC50 [19]: 657 nM | Fold/WT, SRE EC50 ([19]; C(260)A vs WT): 12 fold | EC50 [20]: 550 nM | SRF response compared with WT (in words) ([20]; F6.55A): higher EC50 values than WT | Fold/WT, SRF EC50 ([20]; F6.55A vs WT): 17 fold | EC50 [21]: 230 nM | SRE response compared with WT (in words) ([21]; Q7.36A): retains WT signalling | Fold/WT, SRE EC50 ([21]; Q7.36A vs WT): 4 fold | EC50 [22]: 864000 nM | SRF response compared with WT (in words) ([22]; Y3.32L): right shifted curves | Fold/WT, SRF EC50 ([22]; Y3.32L vs WT): 26182 fold | EC50 [23]: 514 nM | Fold/WT, SRE EC50 ([23]; F6.48A vs WT): 9 fold | EC50 [24]: 9510 nM | SRE response compared with WT (in words) ([24]; Y3.32L): right shifted SRE response curves | Fold/WT, SRE EC50 ([24]; Y3.32L vs WT): 170 fold | EC50 [25]: > 30000 nM | SRF response compared with WT (in words) ([25]; E3.29A): reduced responses | EC50 [26]: 335 nM | SRF response compared with WT (in words) ([26]; F6.48A): reduced responses | Fold/WT, SRF EC50 ([26]; F6.48A vs WT): 10 fold | EC50 [27]: > 30000 nM | EC50 [28]: 554 nM | SRF response compared with WT (in words) ([28]; C(10)A): less response than WT | Fold/WT, SRF EC50 ([28]; C(10)A vs WT): 17 fold | EC50 [29]: 72 nM | Fold/WT, SRE EC50 ([29]; Q6.58M vs WT): 1 fold
SMILES: Cc1cccc(N2CCN(C(=O)c3cc(S(=O)(=O)N(C)C)ccc3N3CCCC3)CC2)c1C [ML184, 3-[4-(2,3-dimethylphenyl)piperazine-1-carbonyl]-N,N-dimethyl-4-pyrrolidin-1-ylbenzenesulfonamide]
EC50 [6]: 263 nM | SRE response compared with WT (in words) [8]: complete loss of signalling; also recorded: did not show any response | SRF response compared with WT (in words) [10]: not able to induce any response; also recorded: complete loss of signalling | SRE response compared with WT (in words) ([13]; E3.29L): profound reduction of receptor signalling; also recorded: very little responses | SRE response compared with WT (in words) ([17]; M3.36A): SRE induction comparable to wild-type; also recorded: increased EC50 values | SRE response compared with WT (in words) ([23]; F6.48A): SRE induction comparable to wild-type; also recorded: increased EC50 values | SRE response compared with WT (in words) ([27]; E3.29A): profound reduction of receptor signalling; also recorded: very little responses | SRE response compared with WT (in words) ([29]; Q6.58M): retained WT signalling; also recorded: almost identical to that of WT
